Converted amounts (≈) assume the structure as drawn.

A word on the IC50: it is the concentration at which inhibition is half-maximal. As a reminder, the CC50 is the concentration that lowers cell viability or growth by half. Broadly, the ΔTm is the change in melting temperature against a reference sample. Broadly, the solubility is how much of the substance goes into solution per volume. In general, EC50 refers to the concentration needed to bring the measured effect to its halfway point.

The first data set has as its target Uracil-DNA glycosylase (Vaccinia virus (strain Western Reserve) (VACV) (Vaccinia virus (strainWR)), UniProt P04303). Nature of the data set: Inhibition of Vaccinia virus WR strain processivity factor D4 interaction with A20 protein assessed as inhibition of E9 DNA polymerase-mediated DIG-dUTP incorporation into DNA strand by rapid plate assay. Also on record: species or system Orthopoxvirus vaccinia.
Details: not given
The method in brief:
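Annealed biotinylated primer/100-bp template was coated on streptavidin plates. Compounds were 2-fold serial dilutions in DMSO. After 37 °C for 30 min, DIG-ELISA was read at 405 nm and normalised to DMSO and EDTA controls. Triplicates were used across at least three experiments.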
Regarding `COc1ccc(/C=C/c2nc(-c3ccccc3O)n(-c3ccccc3)n2)cc1OC`, the IC50 is above 200 µM.
As to `C=C(Cn1cc(C(=O)c2ccc(CC)cc2)c(=O)c2ccccc21)Nc1ccc(OC)c(OC)c1`, the IC50 is above 200 µM.
Same read-out and setting: to `COc1ccc(Nc2cc(C(=O)NCCCN3CCN(c4ccccc4F)CC3)c3ccccc3n2)c(OC)c1` belongs above 200 µM; to `Fc1ccc(Nc2c(-c3ccccn3)nc3ccc(Cl)cn23)cc1`, above 200 µM.
Consider `COc1ccc(C)cc1N(CC(=O)N1CCC(C)CC1)S(=O)(=O)c1ccc(C)cc1`, for which the concentration for half-maximal inhibition (IC50) was determined as 175 µM.
The same measure, in the same setting: under `COc1ccc(OCCn2c(NC(=O)c3ccc(OC)cc3)nc3ccccc32)cc1` stands 169 µM.
For `Cc1ccnc(NC(c2ccccc2F)c2ccc3cccnc3c2O)c1` (centres undefined), the IC50 turned out to be 157 µM.
Turning to `COC(=O)CC1Oc2ccc(C)cc2-n2cc(-c3ccc(F)cc3)nc21` (centres undefined), the IC50 was above 200 µM.
As for `Oc1ccc(NCc2ccccc2OCc2ccccc2)cc1`, the IC50 came out at 5.1 µM.
For the molecule `CCOc1ccc2c(c1)C1CC=CC1[C@H](c1ccccc1Cl)N2` (some centres undefined), the IC50 is 221 µM.
For the molecule `CCOC(=O)c1cnc2c(ccc3ccccc32)c1Nc1ccc(N(C)C)cc1`, the half-maximal inhibitory concentration (IC50) is 139 µM.
As for `Cc1ccccc1Nc1c(-c2ccc(Br)cc2O)nc2sccn12`, the IC50 is above 200 µM.
In the case of `Cc1ccc2oc(-c3ccc(Cl)cc3)c(O)c(=O)c2c1`, the IC50 is 195 µM.
For `COc1ccc(N2CCN(Cc3nc4c(c(=O)[nH]c(=O)n4C)n3Cc3ccc(Cl)cc3)CC2)cc1`, the IC50 is above 200 µM.

The subject of another data set is BSC-1. Nature of the data set: Cytotoxicity against african green monkey BSC1 cells infected with Vaccinia virus assessed as lactate dehydrogenase release after 20 hrs by microplate reader. The class given is cell-based. Particulars: chlorocebus aethiops, bsc-1, 20 h. The method in brief:
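BSC-1 cells, seeded at 1 × 10^4 cells/well for 24 h, then received inhibitors at 2-fold serial dilutions in fresh medium with 1% DMSO for 20 h. LDH release into the medium was read at 492 nm after 30 min with reaction mixture in the dark. 2% Triton X-100 gave maximal release and 1% DMSO served as baseline. Triplicates were used, with three independent repeats, giving CC50.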
For the molecule `COc1ccc(/C=C/c2nc(-c3ccccc3O)n(-c3ccccc3)n2)cc1OC`, the CC50 was determined as 107 µM.
For the molecule `C=C(Cn1cc(C(=O)c2ccc(CC)cc2)c(=O)c2ccccc21)Nc1ccc(OC)c(OC)c1`, the CC50 was determined as 52.9 µM.
Same read-out and setting: under `COc1ccc(Nc2cc(C(=O)NCCCN3CCN(c4ccccc4F)CC3)c3ccccc3n2)c(OC)c1` stands above 200 µM.
The same measure, in the same setting: to `Fc1ccc(Nc2c(-c3ccccn3)nc3ccc(Cl)cn23)cc1` belongs above 200 µM; to `COc1ccc(C)cc1N(CC(=O)N1CCC(C)CC1)S(=O)(=O)c1ccc(C)cc1`, above 200 µM.
The same measure, in the same setting: under `COc1ccc(OCCn2c(NC(=O)c3ccc(OC)cc3)nc3ccccc32)cc1` stands 23.2 µM; under `Cc1ccnc(NC(c2ccccc2F)c2ccc3cccnc3c2O)c1` (centres undefined), above 200 µM; under `COC(=O)CC1Oc2ccc(C)cc2-n2cc(-c3ccc(F)cc3)nc21` (centres undefined), 84.1 µM.
Take `Oc1ccc(NCc2ccccc2OCc2ccccc2)cc1`: the CC50 worked out at 175 µM.
On to `CCOc1ccc2c(c1)C1CC=CC1[C@H](c1ccccc1Cl)N2` (some centres undefined), for which the CC50 is above 200 µM.
As to `CCOC(=O)c1cnc2c(ccc3ccccc32)c1Nc1ccc(N(C)C)cc1`, the CC50 is above 200 µM.
Still for that read-out and setting: under `Cc1ccccc1Nc1c(-c2ccc(Br)cc2O)nc2sccn12` stands 142 µM; under `Cc1ccc2oc(-c3ccc(Cl)cc3)c(O)c(=O)c2c1`, above 200 µM.
The same measure, in the same setting: to `COc1ccc(N2CCN(Cc3nc4c(c(=O)[nH]c(=O)n4C)n3Cc3ccc(Cl)cc3)CC2)cc1` belongs 92.8 µM.

The next data set concerns the target Uracil-DNA glycosylase (Vaccinia virus (strain Western Reserve) (VACV) (Vaccinia virus (strainWR))) (UniProt P04303). Nature of the data set: Binding affinity at Vaccinia virus WR strain D4 assessed as change in unfolding transition temperature at 50 uM by thermofluor method.
Details: not given
The gist of the method: (§1)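 Native D4 at 4 μM, His-tag removed and dialysed into buffer, was tested with or without 50 μM compound (final, 1% DMSO). Buffer was 25 mM Tris pH 7.2, 0.15 M NaCl, 5 mM ZnCl2, with Sypro Orange. Fluorescence was read from 25 to 80 °C at 1 °C/min. Tm is the unfolding midpoint, and ΔTm is Tm minus the DMSO mock. At least three independent experiments were run.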
For orientation: DSF heats the sample and reads unfolding from a dye or from intrinsic fluorescence.
Regarding `COc1ccc(/C=C/c2nc(-c3ccccc3O)n(-c3ccccc3)n2)cc1OC`, the ΔTm is -3.7 °C.
Same read-out and setting: under `C=C(Cn1cc(C(=O)c2ccc(CC)cc2)c(=O)c2ccccc21)Nc1ccc(OC)c(OC)c1` stands -3.2 °C; under `COc1ccc(Nc2cc(C(=O)NCCCN3CCN(c4ccccc4F)CC3)c3ccccc3n2)c(OC)c1`, -3.6 °C; under `Fc1ccc(Nc2c(-c3ccccn3)nc3ccc(Cl)cn23)cc1`, -3.7 °C.
As for `COc1ccc(C)cc1N(CC(=O)N1CCC(C)CC1)S(=O)(=O)c1ccc(C)cc1`, the ΔTm was -4.8 °C.
In the case of `COc1ccc(OCCn2c(NC(=O)c3ccc(OC)cc3)nc3ccccc32)cc1`, the ΔTm is -4.1 °C.
On to `Cc1ccnc(NC(c2ccccc2F)c2ccc3cccnc3c2O)c1` (centres undefined), for which the ΔTm was -2 °C.
Same read-out and setting: under `COC(=O)CC1Oc2ccc(C)cc2-n2cc(-c3ccc(F)cc3)nc21` (centres undefined) stands -6.6 °C; under `Oc1ccc(NCc2ccccc2OCc2ccccc2)cc1`, 14.9 °C; under `CCOc1ccc2c(c1)C1CC=CC1[C@H](c1ccccc1Cl)N2` (some centres undefined), -5 °C.
Consider `CCOC(=O)c1cnc2c(ccc3ccccc32)c1Nc1ccc(N(C)C)cc1`, for which the ΔTm is -1.5 °C.
Consider `Cc1ccccc1Nc1c(-c2ccc(Br)cc2O)nc2sccn12`, for which the ΔTm is -1.9 °C.
On to `Cc1ccc2oc(-c3ccc(Cl)cc3)c(O)c(=O)c2c1`, for which the ΔTm is -2 °C.
For `COc1ccc(N2CCN(Cc3nc4c(c(=O)[nH]c(=O)n4C)n3Cc3ccc(Cl)cc3)CC2)cc1`, the ΔTm is -2.5 °C.

System in a further data set: not listed separately
Nature of the data set: Solubility of the compound in phosphate buffer by chemiluminescence of total nitrogen contents. The class given is physicochemical. Particulars: buffer.
Take `Oc1ccc(NCc2ccccc2OCc2ccccc2)cc1`: the solubility was 1.1 µg/mL (≈ 3.6 µM).

The next data set concerns Vaccinia virus. Nature of the data set: Antiviral activity against Vaccinia virus infected in BSC-1 cells by plaque reduction assay. In kind it is functional, organism-based. As to conditions: Orthopoxvirus vaccinia. On the technique in general: In a plaque reduction assay, fewer plaques than in the control indicate reduced infectivity or spread.
For `COc1ccc(/C=C/c2nc(-c3ccccc3O)n(-c3ccccc3)n2)cc1OC`, the EC50 was above 200 µM.
On the same count and under the same terms, under `C=C(Cn1cc(C(=O)c2ccc(CC)cc2)c(=O)c2ccccc21)Nc1ccc(OC)c(OC)c1` stands above 200 µM; under `COc1ccc(Nc2cc(C(=O)NCCCN3CCN(c4ccccc4F)CC3)c3ccccc3n2)c(OC)c1`, 25.8 µM; under `Fc1ccc(Nc2c(-c3ccccn3)nc3ccc(Cl)cn23)cc1`, 3.8 µM.
The molecule `COc1ccc(OCCn2c(NC(=O)c3ccc(OC)cc3)nc3ccccc32)cc1` returned an EC50 of 47.9 µM.
Same read-out and setting: under `Cc1ccnc(NC(c2ccccc2F)c2ccc3cccnc3c2O)c1` (centres undefined) stands 2.9 µM; under `COC(=O)CC1Oc2ccc(C)cc2-n2cc(-c3ccc(F)cc3)nc21` (centres undefined), above 200 µM.
With `Oc1ccc(NCc2ccccc2OCc2ccccc2)cc1`, it took 7.1 µM to reach a half-maximal effect (EC50).
As for `CCOc1ccc2c(c1)C1CC=CC1[C@H](c1ccccc1Cl)N2` (some centres undefined), the EC50 worked out at 22.4 µM.
`Cc1ccccc1Nc1c(-c2ccc(Br)cc2O)nc2sccn12` gave an EC50 above 200 µM.
The molecule `COc1ccc(N2CCN(Cc3nc4c(c(=O)[nH]c(=O)n4C)n3Cc3ccc(Cl)cc3)CC2)cc1` returned an EC50 above 200 µM.

System in another data set: not listed separately
Nature of the data set: Selectivity index, CC50 for African green monkey BSC-1 cells to EC50 for Vaccinia virus. In kind it is toxicity, cell-based. Particulars: read-out: Ratio CC50/EC50.
For the molecule `COc1ccc(/C=C/c2nc(-c3ccccc3O)n(-c3ccccc3)n2)cc1OC`, the selectivity ratio came to 0.5.
Consider `C=C(Cn1cc(C(=O)c2ccc(CC)cc2)c(=O)c2ccccc21)Nc1ccc(OC)c(OC)c1`, for which the selectivity ratio was 0.3.
Still for that read-out and setting: to `COc1ccc(Nc2cc(C(=O)NCCCN3CCN(c4ccccc4F)CC3)c3ccccc3n2)c(OC)c1` belongs 8.
On the same count and under the same terms, to `Fc1ccc(Nc2c(-c3ccccn3)nc3ccc(Cl)cn23)cc1` belongs 53; to `COc1ccc(OCCn2c(NC(=O)c3ccc(OC)cc3)nc3ccccc32)cc1`, 0.5; to `Cc1ccnc(NC(c2ccccc2F)c2ccc3cccnc3c2O)c1` (centres undefined), 69.
On the same count and under the same terms, to `COC(=O)CC1Oc2ccc(C)cc2-n2cc(-c3ccc(F)cc3)nc21` (centres undefined) belongs 0.4; to `Oc1ccc(NCc2ccccc2OCc2ccccc2)cc1`, 25; to `CCOc1ccc2c(c1)C1CC=CC1[C@H](c1ccccc1Cl)N2` (some centres undefined), 9.
With `Cc1ccccc1Nc1c(-c2ccc(Br)cc2O)nc2sccn12`, the selectivity ratio came out at 9.
As to `COc1ccc(N2CCN(Cc3nc4c(c(=O)[nH]c(=O)n4C)n3Cc3ccc(Cl)cc3)CC2)cc1`, the selectivity ratio is 0.4.

The next data set addresses Uracil-DNA glycosylase (Vaccinia virus (strain Western Reserve) (VACV) (Vaccinia virus (strainWR))) (UniProt P04303). Nature of the data set: Binding affinity at Vaccinia virus WR strain D4 assessed as melting temperature at 50 uM by thermofluor method.
Details: not given
The gist of the method: as §1
On to `COc1ccc(/C=C/c2nc(-c3ccccc3O)n(-c3ccccc3)n2)cc1OC`, for which the Tm is 34.7 °C.
Turning to `C=C(Cn1cc(C(=O)c2ccc(CC)cc2)c(=O)c2ccccc21)Nc1ccc(OC)c(OC)c1`, the Tm is 35.4 °C.
Regarding `COc1ccc(Nc2cc(C(=O)NCCCN3CCN(c4ccccc4F)CC3)c3ccccc3n2)c(OC)c1`, the Tm worked out at 34.8 °C.
On the same count and under the same terms, to `Fc1ccc(Nc2c(-c3ccccn3)nc3ccc(Cl)cn23)cc1` belongs 34.7 °C; to `COc1ccc(C)cc1N(CC(=O)N1CCC(C)CC1)S(=O)(=O)c1ccc(C)cc1`, 33.6 °C; to `COc1ccc(OCCn2c(NC(=O)c3ccc(OC)cc3)nc3ccccc32)cc1`, 34.3 °C.
On the same count and under the same terms, under `Cc1ccnc(NC(c2ccccc2F)c2ccc3cccnc3c2O)c1` (centres undefined) stands 36.4 °C; under `COC(=O)CC1Oc2ccc(C)cc2-n2cc(-c3ccc(F)cc3)nc21` (centres undefined), 32.2 °C; under `Oc1ccc(NCc2ccccc2OCc2ccccc2)cc1`, 53.3 °C.
Consider `CCOc1ccc2c(c1)C1CC=CC1[C@H](c1ccccc1Cl)N2` (some centres undefined), for which the Tm worked out at 35.2 °C.
On the same count and under the same terms, under `CCOC(=O)c1cnc2c(ccc3ccccc32)c1Nc1ccc(N(C)C)cc1` stands 36.3 °C.
Same read-out and setting: to `Cc1ccccc1Nc1c(-c2ccc(Br)cc2O)nc2sccn12` belongs 36.5 °C; to `Cc1ccc2oc(-c3ccc(Cl)cc3)c(O)c(=O)c2c1`, 36.4 °C; to `COc1ccc(N2CCN(Cc3nc4c(c(=O)[nH]c(=O)n4C)n3Cc3ccc(Cl)cc3)CC2)cc1`, 35.9 °C.
